Measured values taken from ChEMBL document CHEMBL1154306, “Cembranoid diterpenes from the Caribbean sea whip Eunicea knighti” (2009).
Activity calls are given as the source filed them. The rule behind the calls is not given here.

Tests used:
Bacillus sp. [1] = assay: Antibacterial activity against Bacillus sp. 10-6DEP at 30 ug/disk after 24 to 48 hrs by disk diffusion method; type: functional; conditions: Bacillus sp. (in: firmicutes), read-out: DIZ
In short: (§1)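 Disk diffusion on agar plates against marine bacterial isolates from a heavily fouled surface, identified by 16S rRNA sequencing. 5.2 mm sterilized paper disks loaded with 30 µg compound in CH2Cl2, dried 3 h at room temperature, then placed on plates spread with 100 µL overnight culture (10^6 cfu/mL). Inhibition zone diameter read after 24 and 48 h at 26 °C. Cu2O 600 µg/disk positive control, CH2Cl2 solvent control, triplicate.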

[2] = system: Brucella pseudogrignonensis; assay: Antibacterial activity against Ochrobactrum pseudogrignonense 21-6PIN at 30 ug/disk after 24 to 48 hrs by disk diffusion method; type: functional; conditions: for zone of inhibition at 30 µg/disc: read-out: DIZ
In short: (§2)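 Marine bacterial isolate from a heavily fouled surface, identified by 16S rRNA gene sequence. Agar disk diffusion: sterilised 5.2 mm paper disks loaded with 30 µg pure compound in CH2Cl2 and dried 3 h at room temperature. Plates were seeded with 100 µL of overnight culture (10^6 cfu/mL) and incubated 24 and 48 h at 26 °C. Read-out was inhibition zone diameter, run in triplicate.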

Kocuria sp. 10-4DEP = assay: Antibacterial activity against Kocuria sp. 10-4DEP at 30 ug/disk after 24 to 48 hrs by disk diffusion method; type: functional; conditions: for zone of inhibition at 30 µg/disc: read-out: DIZ; in short: as §1
Alteromonas sp. = assay: Antibacterial activity against Alteromonas sp. 11-6DEP at 30 ug/disk after 24 to 48 hrs by disk diffusion method; type: functional; conditions: for zone of inhibition at 30 µg/disc: read-out: DIZ; in short: as §1
Bacillus sp. [3] = assay: Antibacterial activity against Bacillus sp. 10-6DEP after 24 to 48 hrs by disk diffusion method; type: functional
In short: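 MIC by agar disk diffusion (NCCLS) against Bacillus sp. 10-6DEP. Disks loaded with 30, 16, 8, 4, 2, 1 and 0.5 µg delivered in MeOH. Methanol alone as negative control. Triplicate.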

[4] = system: Brucella pseudogrignonensis; assay: Antibacterial activity against Ochrobactrum pseudogrignonense 4-4DEP after 24 to 48 hrs by disk diffusion method; type: functional
Oceanobacillus iheyensis = assay: Antibacterial activity against Oceanobacillus iheyensis 31-C at 30 ug/disk after 24 to 48 hrs by disk diffusion method; type: functional; conditions: for zone of inhibition at 30 µg/disc: read-out: DIZ; in short: as §1
[5] = system: Brucella pseudogrignonensis; assay: Antibacterial activity against Ochrobactrum pseudogrignonense 4-4DEP at 30 ug/disk after 24 to 48 hrs by disk diffusion method; type: functional; conditions: for zone of inhibition at 30 µg/disc: read-out: DIZ; in short: as §2
Escherichia coli = assay: Antiquorum sensing activity against Escherichia coli pS401 assessed as inhibition of Pseudomonas putida IsoF derived acyl-homoserinelactone-induced bioluminescence upto 200 ug after overnight incubation
In short: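 Biosensor agar overlay. E. coli pS401 and P. putida IsoF grown in LB broth. 15 mL of each culture mixed into LB soft agar (0.8%) and poured over prewarmed LB agar plates. Paper disks received 10 or 20 µL of a 10 mg/mL compound solution. Plates incubated overnight at 37 °C and luminescence imaged. QS inhibition was scored where light was lost but growth around the disk was unaffected.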

[6] = system: Brucella pseudogrignonensis; assay: Antibacterial activity against Ochrobactrum pseudogrignonense 21-6PIN after 24 to 48 hrs by disk diffusion method; type: functional
In short: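 MIC by agar disk diffusion per NCCLS against the marine isolate 21-6PIN. Loadings per disk were 30, 16, 8, 4, 2, 1 and 0.5 µg, delivered in MeOH, with methanol alone as negative control. Run in triplicate.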

Row | SMILES | zone of inhibition at 30 µg/disc (Bacillus sp. [1]) [mm] | zone of inhibition at 30 µg/disc [2] [mm] | zone of inhibition at 30 µg/disc (Kocuria sp. 10-4DEP) [mm] | zone of inhibition at 30 µg/disc (Alteromonas sp.) [mm] | MIC (Bacillus sp. [3]) [µg] | MIC [4] [µg] | zone of inhibition at 30 µg/disc (Oceanobacillus iheyensis) [mm] | zone of inhibition at 30 µg/disc [5] [mm] | Activity (Escherichia coli) | MIC [6] [µg] | diameter of the inhibition zone (DIZ) [5] | diameter of the inhibition zone (DIZ) (Kocuria sp. 10-4DEP) | diameter of the inhibition zone (DIZ) (Alteromonas sp.) | diameter of the inhibition zone (DIZ) [2] | diameter of the inhibition zone (DIZ) (Oceanobacillus iheyensis)
1 | C=C(C)[C@H]1CC/C(C)=C/C/C=C(\C)[C@H](O)CC/C(COC(C)=O)=C\[C@@H]1OC(C)=O | 8 | 8 | 6 | 6 | 30 | >30 | 6 | 6 | Active | 30 | – | – | – | – | –
2 | C=C(C)[C@@H]1C/C=C(/CO)CC[C@H]2O[C@]2(C)CC/C=C(\C)CC1 [KNIGHTOL] | ≥ 10 | 6 | ≥ 10 | 6 | 2 | – | 6 | – | Active | 8 | inactive | – | – | – | –
3 | C=C(C)[C@@H]1C/C=C(/C=O)CC[C@H]2O[C@]2(C)CC/C=C(\C)CC1 [KNIGHTAL] | 8 | 6 | 8 | 6 | 16 | 8 | 6 | – | Active | 8 | inactive | – | – | – | –
4 | C=C(C)[C@H]1CC/C(C)=C/CC[C@@]2(C)O[C@@H]2CC/C(COC(C)=O)=C\[C@@H]1OC(C)=O | 8 | ≥ 10 | – | – | 30 | >30 | 6 | 6 | – | 30 | – | inactive | inactive | – | –
5 | C=C1CC/C=C(\C)CC[C@H](C(=C)C)[C@@H](OC(C)=O)/C=C(/COC(C)=O)CC[C@H]1O | 8 | 6 | 6 | – | >30 | – | 6 | 6 | Active | >30 | – | – | inactive | – | –
6 | C=C(C)[C@H]1CC/C(C)=C/CC[C@@](C)(Cl)[C@H](O)CC/C(COC(C)=O)=C\[C@@H]1OC(C)=O | 8 | – | – | – | >30 | – | 6 | 6 | – | >30 | – | inactive | inactive | inactive | –
7 | C=C(C)[C@H]1CC/C(C)=C/C/C=C(/C)[C@@H](O)CC/C(COC(C)=O)=C\[C@@H]1OC(C)=O | 6 | – | – | – | >30 | – | – | 6 | – | >30 | – | inactive | inactive | inactive | inactive
8 | C=C(C)[C@H]1CC/C(C)=C/CC[C@@]2(C)O[C@@H]2CC/C(CO)=C\[C@@H]1O [ASPERDIOL] | 6 | 8 | – | – | 4 | – | – | – | – | >30 | inactive | inactive | inactive | – | inactive
9 | C=C(C)[C@@H]1C/C=C(/COC(C)=O)CC[C@H]2O[C@]2(C)CC/C=C(\C)CC1 [KNIGHTOL ACETATE] | 6 | 6 | – | – | 30 | 8 | 6 | – | – | 8 | inactive | inactive | inactive | – | –
10 | C=C(C)[C@H]1CC/C(C)=C/CC[C@@]2(C)O[C@@H]2CC/C(COC(C)=O)=C\[C@@H]1O [ASPERDIOL ACETATE] | 8 | ≥ 10 | – | – | 30 | >30 | – | – | – | 30 | inactive | inactive | inactive | – | inactive
